From ChEMBL document CHEMBL6134900 (J Med Chem, 2025)

Tested on: NCI-H2030
Assay: Antitumor activity against human NCI-H2030 cells harboring KRAS G12C mutant/SMARCA4 mutant assessed as cell growth inhibition incubated for 7 days by Incucyte S3 analysis
Format: functional, cell-based
Conditions: time 7.0 day; call rule not given here
In short: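 H2030 cells plated at 500 per well and grown overnight at 37 °C. Treated with 3-fold dilutions of sotorasib, test agent, or both. Confluency imaged every 4 h for 7 days on IncuCyte S3. Synergy scored as Bliss/Lowe consensus, >10 taken as synergy.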

SMILES: C=CC(=O)N1CCN(c2nc(=O)n(-c3c(C)ccnc3C(C)C)c3nc(-c4c(O)cccc4F)c(F)cc23)[C@@H](C)C1
- Activity: Active; Minimal Inhibition Observed
